Active and inactive are the calls of the source. The rule behind the calls is not given here.

Test [1] addresses T1, M-phase inducer phosphatase 2 (Homo sapiens) (UniProt P30305).
T1 sequence (whole entry): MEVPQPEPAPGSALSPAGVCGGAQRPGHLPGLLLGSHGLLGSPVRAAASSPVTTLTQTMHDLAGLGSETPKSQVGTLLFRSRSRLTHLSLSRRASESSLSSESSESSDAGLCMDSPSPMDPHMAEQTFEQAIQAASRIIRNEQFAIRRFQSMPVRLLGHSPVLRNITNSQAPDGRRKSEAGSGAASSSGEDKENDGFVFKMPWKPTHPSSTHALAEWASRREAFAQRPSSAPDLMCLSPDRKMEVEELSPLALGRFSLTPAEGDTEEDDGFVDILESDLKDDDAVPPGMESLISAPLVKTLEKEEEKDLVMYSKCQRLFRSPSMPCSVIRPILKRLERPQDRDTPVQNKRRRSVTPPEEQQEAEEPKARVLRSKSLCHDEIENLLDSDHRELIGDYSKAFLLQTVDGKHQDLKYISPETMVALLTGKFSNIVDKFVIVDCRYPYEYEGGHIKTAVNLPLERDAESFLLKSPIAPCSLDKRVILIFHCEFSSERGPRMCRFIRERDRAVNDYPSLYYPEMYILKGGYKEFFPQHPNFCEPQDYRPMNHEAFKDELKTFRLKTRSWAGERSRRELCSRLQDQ
As to the kind of experiment: Inhibition of recombinant phosphatase activity of Cdc25B catalytic domain expressed in Escherichia coli BL21(DE3) using OMFP as substrate at 50 uM by spectrofluorimetric analysis. The procedure, abridged: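 Single-point screen: percent inhibition of Cdc25B phosphatase activity (OMFP hydrolysis) measured with inhibitor at 50 μM.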

Test [2] deals with T2, M-phase inducer phosphatase 1 (Homo sapiens) (UniProt P30304).
T2 sequence (whole entry): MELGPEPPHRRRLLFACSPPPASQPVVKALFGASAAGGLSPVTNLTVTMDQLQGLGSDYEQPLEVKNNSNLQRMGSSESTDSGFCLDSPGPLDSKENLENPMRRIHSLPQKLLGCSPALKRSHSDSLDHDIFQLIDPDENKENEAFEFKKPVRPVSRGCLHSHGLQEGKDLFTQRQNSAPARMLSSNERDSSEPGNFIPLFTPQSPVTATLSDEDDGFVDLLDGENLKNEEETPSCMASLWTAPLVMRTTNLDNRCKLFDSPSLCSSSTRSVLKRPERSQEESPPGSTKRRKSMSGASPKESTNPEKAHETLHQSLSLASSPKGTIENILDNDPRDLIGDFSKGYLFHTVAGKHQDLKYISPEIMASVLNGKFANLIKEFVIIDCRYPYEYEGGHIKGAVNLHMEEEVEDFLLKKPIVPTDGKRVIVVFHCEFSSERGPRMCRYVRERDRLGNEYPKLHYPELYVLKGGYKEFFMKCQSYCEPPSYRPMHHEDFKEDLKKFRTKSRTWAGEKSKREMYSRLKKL
As to the kind of experiment: Inhibition of recombinant phosphatase activity of Cdc25A catalytic domain expressed in Escherichia coli BL21(DE3) using OMFP as substrate at 100 uM after 15 mins by fluorimetric assay.

Test [3] has as its target T1, M-phase inducer phosphatase 2 (Homo sapiens). As to the kind of experiment: Reversible inhibition of recombinant phosphatase activity of Cdc25B catalytic domain expressed in Escherichia coli BL21(DE3) assessed as residual activity of enzyme measured after 10 fold dilution at 100 uM preincubated for 20 mins.
Test [4] addresses T3, M-phase inducer phosphatase 3 (Homo sapiens) (UniProt P30307).
T3 sequence (whole entry): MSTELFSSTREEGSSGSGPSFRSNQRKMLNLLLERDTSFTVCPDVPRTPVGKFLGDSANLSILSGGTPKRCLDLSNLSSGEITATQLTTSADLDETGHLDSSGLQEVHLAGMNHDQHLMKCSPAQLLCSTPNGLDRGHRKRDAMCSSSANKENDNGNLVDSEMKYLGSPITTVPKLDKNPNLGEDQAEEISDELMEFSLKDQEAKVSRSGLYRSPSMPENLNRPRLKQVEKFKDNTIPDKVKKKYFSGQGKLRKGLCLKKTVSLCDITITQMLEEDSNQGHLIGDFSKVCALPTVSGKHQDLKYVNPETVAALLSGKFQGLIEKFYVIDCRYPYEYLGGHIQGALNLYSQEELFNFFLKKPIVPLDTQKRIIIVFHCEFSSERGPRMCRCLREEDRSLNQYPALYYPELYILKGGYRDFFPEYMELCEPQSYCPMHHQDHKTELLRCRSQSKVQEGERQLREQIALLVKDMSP
Briefly: Inhibition of recombinant phosphatase activity of Cdc25C catalytic domain expressed in Escherichia coli BL21(DE3) using OMFP as substrate at 100 uM after 15 mins by fluorimetric assay.

For test [5], the target named is T1, M-phase inducer phosphatase 2 (Homo sapiens). Briefly: Inhibition of recombinant phosphatase activity of Cdc25B catalytic domain expressed in Escherichia coli BL21(DE3) using OMFP as substrate at 100 uM after 15 mins by fluorimetric assay.
For test [6], the target named is T4, M-phase inducer phosphatase 2 (Homo sapiens, UniProt P30305).
T4 sequence (P30305 whole entry): T1 sequence (whole entry)
As to the kind of experiment: Inhibition of recombinant phosphatase activity of Cdc25B catalytic domain expressed in Escherichia coli BL21(DE3) using OMFP as substrate by spectrofluorimetric analysis.

The target of test [7] is T1, M-phase inducer phosphatase 2 (Homo sapiens). Briefly: Reversible inhibition of recombinant phosphatase activity of Cdc25B catalytic domain expressed in Escherichia coli BL21(DE3) assessed as residual activity of enzyme measured after 10 fold dilution at 50 uM preincubated for 20 mins. The procedure, abridged: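 Dilution test: Cdc25B pretreated with inhibitor for up to 20 min, mixture diluted 10-fold, and residual phosphatase activity measured to judge reversible versus irreversible inhibition.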

In the case of `O=C(O)c1ccccc1C(=O)CCC(=O)c1ccccc1C(=O)O`, the inhibition in test [1] was found to be 20%.

As for `Cn1c(COc2ccccc2C(=O)O)nc2ccccc21`, the inhibition in test [2] was determined as 10%; in test [4], 35%; in test [5] it was 43%. The inhibition entry in test [3] was “Active”.

As for `O=C(O)c1ccccc1C(=O)c1ccc(Cl)c([N+](=O)[O-])c1`, the inhibition in test [1] was determined as 13%.

In the case of `CN(CCC(=O)O)C1=Nc2ccc(Cl)cc2C(c2ccccc2)=[N+]([O-])C1`, the inhibition in test [2] was 28%; in test [4], 48%; in test [5], 43%. The inhibition entry in test [3] is “Active”.

For the compound `O=C(C(=O)c1ccc(O)c(O)c1)c1ccc(O)c(O)c1`, the inhibition in test [1] worked out at 22%.

As to `O=C(Nc1ccc2ncccc2c1)Nc1ccc2ncccc2c1`, the inhibition came to 47% in test [2], 48% in test [4] and 32% in test [5]. For the same compound, in test [3], the inhibition result was “Active”.

Regarding `O=C(O)c1ccccc1-c1ccccc1C(=O)Nc1ccc2c(c1)nc(O)c1ccccc12`, the values for the inhibition in test [2], in test [4] and in test [5] were 66%, 48% and 45%, respectively. In addition, the inhibition entry in test [3] was “Active”.

Consider `COc1cc(O)c(C(=O)c2ccccc2)cc1S(=O)(=O)O`, for which the inhibition in test [1] was determined as 49%.

Turning to `O=C(O)c1cccc(Nc2ccccc2C(=O)O)c1`, the inhibition in test [1] is 18%.

Regarding `CC(C)(Oc1ccc(-c2cccc3ccccc23)cc1)C(=O)O`, the inhibition in test [2] worked out at 47%; in test [4], 50%; in test [5] it was 40%. Moreover, the inhibition result in test [3] was “Active”.

Turning to `O=C(O)c1cccc(F)c1C(=O)c1ccc2ccccc2c1`, in test [1], the inhibition was 34%.

In the case of `O=C(O)c1ccccc1C(=O)c1ccc(-c2ccccc2)cc1`, in test [1], the inhibition amounted to 54%. In addition, in test [6], the IC50 was determined as 23.1 µM. In test [7], the inhibition result was “Active”.

Turning to `Nc1ccc(-c2ccc(Nc3cc(S(=O)(=O)O)c(N)c4c3C(=O)c3ccccc3C4=O)cc2)c(S(=O)(=O)O)c1`, the inhibition stood at 72% in test [2], 49% in test [4] and 89% in test [5].

For the compound `Nc1ccc(Cc2ccc(N)c(C(=O)O)c2)cc1C(=O)O`, the inhibition in test [1] was found to be 52%. Moreover, the IC50 in test [6] was found to be 23.8 µM. Moreover, the inhibition result in test [7] was “Active”.

On to `NS(=O)(=O)c1cc2c(cc1Cl)N=C(CCC(=O)O)NS2(=O)=O`, for which the inhibition in test [2] turned out to be 21%; in test [4], 47%; in test [5] it was 41%. For the same compound, the inhibition entry in test [3] is “Active”.

Take `CC1=NN(c2ccc(S(=O)(=O)O)cc2)C(=O)/C1=C/c1ccc(Cl)cc1`: the inhibition in test [2] turned out to be 17%; in test [4] it was 54%; in test [5] it was 46%. For the same compound, the inhibition entry in test [3] was “Active”.

`O=C(O)c1ccccc1C(=O)c1cccc([N+](=O)[O-])c1`: the inhibition in test [1] was found to be 17%.

Take `CC(=O)c1ccc(C(=O)c2ccccc2C(=O)O)cc1`: in test [1], the inhibition turned out to be 20%.

Take `O=C1C=C(Nc2nc(C(=O)O)cc(=O)[nH]2)c2ccccc2C1=O`: the IC50 in test [6] was determined as 9.9 µM.

Regarding `O=C(O)c1ccccc1C(=O)c1cccc2ccccc12`, the inhibition in test [1] was determined as 41%.

`O=C(O)C1CCCN1Cc1c[nH]c2ccccc12` (configuration not stated): the inhibition stood at 39% in test [2], 45% in test [4] and 37% in test [5].

For `O=C(O)c1cc(C(=O)C(=O)c2cc(C(=O)O)c(O)c3ccccc23)c2ccccc2c1O`, the inhibition in test [1] is 26%.

In the case of `O=C(O)c1ccccc1C(=O)c1ccc(O)c([N+](=O)[O-])c1`, the inhibition in test [1] came out at 13%.

With `O=C(O)c1ccc(C(=O)c2ccccc2C(=O)O)cc1`, the inhibition in test [1] turned out to be 12%.

On to `Sc1ccc2ccccc2c1CNCc1ccccc1`, for which the inhibition in test [2] amounted to 35%; in test [4], 53%; in test [5], 60%.

As for `O=C(O)c1cccc(Oc2ccc(C(=O)O)c([N+](=O)[O-])c2)c1`, in test [1], the inhibition was 37%.
